Reference: PubChem BioAssay
Records with an inconclusive call do not appear.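 The calls were made as follows, unless noted: active = viability increase at or above a cutoff of the median across tested compounds plus 3 SD (cut at about 8.5% in these data, passing the limit was not always enough); inconclusive = some gains above the cutoff, reason not given; inactive = the rest.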

What was measured:
[1] = OD615 S. cerevisiae growth inhibition, permissive medium, pilot counter-assay, permissive growth control for S. cerevisiae lifespan shortening project (AID 705;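 active = growth inhibition above 25% in both replicates, a cutoff set 3 SD above the mean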); settings: OD615, 24 h, at 10 µM, stronger effect = higher value
In short: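 System: Engineered DeaD yeast | Buffer or medium: SC raffinose/galactose permissive medium | Incubation: Cells pre-grown 4 h, then 24 h compound exposure, 30 °C humidified | Measured by: Absorbance (optical density) at 615 nm | Read-out: Reduction in yeast growth (OD615)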

[2] = Restrictive medium S. cerevisiae growth inhibition, OD615, pilot screen of yeast lifespan reduction project, restrictive growth control (AID 706;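 active = growth inhibition above a set limit, 3 SD over mean compound inhibition, in both replicates, cut at about 43% in these data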;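 also: modified DeaD lifespan yeast strain shifted to restrictive glucose medium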); settings: OD615, 48 h, at 10 µM, stronger effect = higher value
In short: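 Material: modified S. cerevisiae; Medium: glucose-based CSMM-D restrictive medium; Compound dosing: one concentration, 10 µM final, 0.25% DMSO; Incubation: 48 h compound exposure at 30 °C; Measured by: OD615.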

[3] = viability gain of MRP-1-high H69AR cells under doxorubicin, pilot screen, MRP-1 activator project, CellTiter-Glo, duplicate (AID 807); settings: H69AR viability with doxorubicin, CellTiter-Glo luminescence; at 10 µM; stronger effect = higher value;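 also: compound pretreatment 18-22 h then 72 h combined with doxorubicin; 0% = doxorubicin alone and 100% = vehicle without doxorubicin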
[4] = growth suppression of beta-catenin knockout HCT116, pilot screen, human colon tumor cells (AID 823;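 active = cell viability at or below a set limit in both duplicate runs, the limit being the all-compound median minus 4 SD, cut at about 23% in these data, passing the limit was not always enough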;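 also: 0% = wells killed by 20 µM Hyamine and 100% = untreated DMSO cell wells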); settings: CellTiter-Glo, 60 h, at 10 µM, stronger effect = lower value
[5] = growth suppression of PTEN-deleted HCT116, pilot screen, cell-based, HCT116 clonal line, CellTiter-Glo (AID 824;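 active = viability at or below 27.92% in each of two runs, the all-compound median minus 4 SD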;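 also: 0% = 20 µM Hyamine control and 100% = vehicle cell control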); settings: 60 h, at 10 µM, stronger effect = lower value
[6] = inhibitors of the yeast RAM network, pilot screen, dse1pr::URA3 reporter, 5-FOA selection (AID 869;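 active = inhibition over a set limit, the all-compound mean plus 3 SD, in both replicate runs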;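 also: 0% = DMSO wells with no growth and 100% = 10 µM 1-NA-PP1 with full growth; RAM network block rescues cells from 5-FOA so hits raise OD615 growth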); settings: S. cerevisiae dse1pr::URA3 5-FOA growth, OD615, 2 d; at 10 µM; stronger effect = higher value; strain carries analog-sensitive mutant Cbk1 kinase
[7] = RAM signaling pathway blockade in yeast – S. cerevisiae, Pdr1DBD-CYC8 efflux-inhibited sensitized strain, primary screen (AID 1298;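 active = RAM network inhibition above 8.4% in each of two replicates, 3 SD over the compound average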;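 also: 0% = DMSO untreated cells without growth and 100% = 10 µM 1-NA-PP1 full growth; higher means more yeast growth rescued from 5-FOA killing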); settings: S. cerevisiae cbk1-as DSE1-URA3 strain, 5-FOA growth OD615, 2 d; at 50 µM; stronger effect = higher value

CCOC(=O)CSc1nccc(N(C)C)c1C#N
inactive: growth inhibition [1] -5.06% | growth inhibition [2] 7.88% | viability increase [3] 1.04% | viability [4] 99% | viability [5] 100% | inhibition [6] 0.83% | RAM network inhibition [7] 4.81%

Cc1cc(O)c(C=Nc2cccc(Cl)c2)c(=O)o1
inactive: growth inhibition [1] 4.66% | growth inhibition [2] 4.37% | viability increase [3] -3.17% | viability [4] 102% | viability [5] 94.1% | inhibition [6] 3.11% | RAM network inhibition [7] -0.93%

CCn1c(=O)cc(N2CCC3(CC2)OCCO3)[nH]c1=O
inactive: growth inhibition [1] -15.1% | growth inhibition [2] -8.98% | viability increase [3] 0.57% | viability [4] 96.8% | viability [5] 93.2% | inhibition [6] 1.01% | RAM network inhibition [7] 1.74%

COc1ccc(OCC(=O)Nc2cc(-c3nn4c(C)nnc4s3)ccc2C)cc1
inactive: growth inhibition [1] 0.16% | growth inhibition [2] 0.525% | viability increase [3] -1.72% | viability [4] 106% | viability [5] 94% | inhibition [6] 0.755% | RAM network inhibition [7] 5.36%

COc1ccccc1N(C(=O)NCc1ccccc1)C1=NCC(C)S1 (centres undefined)
inactive: growth inhibition [1] -16% | growth inhibition [2] -11.9% | viability increase [3] -3.44% | viability [4] 93.4% | viability [5] 89.2% | inhibition [6] 2.22% | RAM network inhibition [7] 7.42%

O=C(CCS(=O)NCc1ccccc1)NCc1ccccc1 (centres undefined)
inactive: growth inhibition [1] -7.98% | growth inhibition [2] -11.4% | viability increase [3] -2.13% | viability [4] 99.7% | viability [5] 99.9% | inhibition [6] 0.425% | RAM network inhibition [7] 1.51%

O=C(Nc1c(C(=O)N2CCCCC2)cnn1-c1ccccc1)c1ccco1
inactive: growth inhibition [1] -2.23% | growth inhibition [2] -5.33% | viability increase [3] -0.92% | viability [4] 95.2% | viability [5] 95.5% | inhibition [6] 1.14% | RAM network inhibition [7] 0.25%

O=C(NCc1ccco1)C1CCCN(S(=O)(=O)c2cccc3cccnc23)C1 (centres undefined)
inactive: growth inhibition [1] -10.6% | growth inhibition [2] -8.38% | viability increase [3] -4.15% | viability [4] 96.4% | viability [5] 94.4% | inhibition [6] 0.595% | RAM network inhibition [7] 0.89%

COc1ccccc1NC(=O)Nc1ccc(Br)cn1
inactive: growth inhibition [1] -10.3% | growth inhibition [2] -15.5% | viability increase [3] -2.09% | viability [4] 92.6% | viability [5] 87.7% | inhibition [6] 2.98% | RAM network inhibition [7] 8.69%

CCOC(=O)c1c(C)n(C)c2ccc(OCC(O)CN3CCN(C)CC3)cc12 (centres undefined)
inactive: growth inhibition [1] -9.58% | growth inhibition [2] -16.5% | viability increase [3] -1.87% | viability [4] 96.2% | viability [5] 106% | inhibition [6] 1.1% | RAM network inhibition [7] -0.99%

CCCS(=O)(=O)NCCc1cc2ccc(OC)cc2[nH]c1=O
inactive: growth inhibition [1] -13.2% | growth inhibition [2] -5.31% | viability increase [3] -2.79% | viability [4] 97.4% | viability [5] 90.1% | inhibition [6] 2.56% | RAM network inhibition [7] 2.19%

CCOCCCNC(=O)c1cc2c(-c3ccc(Cl)cc3)nn(C)c2s1
inactive: growth inhibition [1] 7.49% | growth inhibition [2] 11% | viability increase [3] -6.53% | viability [4] 62.2% | viability [5] 56.8% | inhibition [6] 2.62% | RAM network inhibition [7] 1.34%
